The structures appear in SMILES notation. Activity calls are given as the source filed them. No cut-off for these calls is given here.

These results are taken from ChEMBL document CHEMBL2029317, “(Z)-2-(2-bromophenyl)-3-{[4-(1-methyl-piperazine)amino]phenyl}acrylonitrile (DG172): an orally bioavailable PPARβ/δ-selective ligand with inverse agonistic properties” (J Med Chem, 2012).

One experiment has as its target T1, Peroxisome proliferator-activated receptor delta (Mus musculus) (UniProt P35396).
T1 sequence (whole entry): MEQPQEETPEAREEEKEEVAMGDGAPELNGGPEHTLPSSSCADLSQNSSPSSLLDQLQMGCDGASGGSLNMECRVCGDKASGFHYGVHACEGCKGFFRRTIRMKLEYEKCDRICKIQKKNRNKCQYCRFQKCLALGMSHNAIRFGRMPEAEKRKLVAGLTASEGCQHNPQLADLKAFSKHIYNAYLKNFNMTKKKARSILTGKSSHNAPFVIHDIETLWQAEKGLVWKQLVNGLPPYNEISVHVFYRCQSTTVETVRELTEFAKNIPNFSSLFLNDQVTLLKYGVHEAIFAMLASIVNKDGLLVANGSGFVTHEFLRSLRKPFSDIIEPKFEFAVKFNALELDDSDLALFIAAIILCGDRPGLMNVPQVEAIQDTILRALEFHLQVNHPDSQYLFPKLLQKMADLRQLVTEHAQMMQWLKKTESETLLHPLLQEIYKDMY
In words: Antagonist activity at PPARbeta/delta in mouse NIH3T3 cells coexpressing LexA assessed as decrease in L165,041-induced transcriptional activation at 1 uM after 48 hrs by luciferase reporter gene assay relative to control. It is filed as functional, cell-based. In outline:
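NIH3T3 cells were transfected with LexA-PPARα, -PPARβ/δ or -PPARγ fusion plasmids plus the 7L-TATAi luciferase reporter. From 4 h post-transfection, cells received inhibitory ligand (1 μM) for 48 h. Agonists followed: GW7647 300 nM (PPARα), L165,041 1 μM (PPARβ/δ) or GW1929 300 nM (PPARγ), or agonist solvent. Induction is luciferase activity with agonist relative to solvent; triplicates with t test.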
On the technique in general: Reporter assays use an easily measured gene product as a stand-in for the process of interest.
Take `N#C/C(=C\c1ccc(N2CCCCC2)cc1)c1ccccc1`: the result was Active.

For the next experiment, the target named is T1, Peroxisome proliferator-activated receptor delta (Mus musculus). In words: Displacement of fluormone Pan-PPAR Green from mouse recombinant GST-tagged PPARbeta/delta LBD at 1 uM after 60 mins by TR-FRET assay. In outline:
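Competitive binding by LanthaScreen TR-FRET: recombinant GST-PPARβ/δ LBD, detected through a terbium-labelled anti-GST antibody, was incubated with Fluormone Pan-PPAR Green. Compound was tested at 1 μM. Read-out is the 520 nm/495 nm emission ratio after terbium excitation, as averages of triplicates ± SD.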
As to `CN(C)c1ccc(/C=C/C=C(\C#N)c2ccccc2)cc1`, the result was inactive.
On the same count and under the same terms, the same measure for `N#C/C(=C\c1ccc(Cl)cc1)c1ccccc1`: “Active”; for `N#C/C(=C\c1ccc(N2CCOCC2)cc1)c1ccccc1`: “Active”; for `N#C/C(=C\c1ccc(C(F)(F)F)cc1)c1ccccc1`: “Active”.
As for `N#C/C(=C\c1ccccc1)c1ccccc1`, the result was Active.
On the same count and under the same terms, the same measure for `CN(C)c1ccc(C(C#N)=Cc2ccccc2)cc1`: “inactive”.
In the case of `COc1ccc(/C(C#N)=C/c2ccc(N(C)C)cc2)cc1`, the outcome was Active.
Take `N#C/C(=C\c1ccc(N2CCCCCC2)cc1)c1ccccc1`: the result was Active.
Still for that read-out and setting: the same measure for `CN(C)c1ccc(/C=C(\C#N)c2ccc([N+](=O)[O-])cc2)cc1`: “Active”; for `CN(C)c1ccc(/C=C(\C#N)c2ccc(Cl)cc2)cc1`: “Active”; for `CN(C)c1ccc(/C=C(\C#N)c2ccccc2[N+](=O)[O-])cc1`: “Active”.
Same read-out and setting: the same measure for `N#C/C(=C\c1cccc(Br)c1)c1ccccc1`: “Active”; for `CN(C)c1ccc(/C=C(\C#N)c2ccccc2I)cc1`: “Active”; for `N#C/C(=C\c1ccc(N)cc1)c1ccccc1`: “Active”.
The same measure, in the same setting: for `N#C/C(=C\c1ccc(N2CCCC2)cc1)c1ccccc1` the value was “Active”; for `CN(C)c1ccc(/C=C(\C#N)c2ccccc2C#N)cc1`, “Active”; for `N#C/C(=C\c1ccc(NC2CCCCC2)cc1)c1ccccc1`, “Active”.
`CN(C)c1ccc(/C=C(\C#N)c2ccc(F)cc2)cc1`: the result was Active.
For the molecule `CN(C)c1ccc(/C=C(\C#N)c2ccccc2F)cc1`, the result was Active.
Same read-out and setting: for `CN(C)Cc1ccc(/C=C(\C#N)c2ccccc2)cc1` the value was “Active”; for `N#C/C(=C\c1ccc(N2CCCCC2)cc1)c1ccccc1`, “Active”; for `COc1ccccc1/C(C#N)=C/c1ccc(N(C)C)cc1`, “Active”.
In the case of `COc1ccc(/C=C(\C#N)c2ccccc2)cc1`, the result was Active.
The same measure, in the same setting: for `CN(C)c1ccc(CC(C#N)c2ccccc2)cc1` (racemic) the value was “inactive”; for `N#C/C(=C\c1ccccc1Br)c1ccccc1`, “Active”.
Same read-out and setting: the same measure for `N#C/C(=C\c1ccc(Br)cc1)c1ccccc1`: “Active”; for `CN(C)c1ccc(/C=C/c2ccccc2)cc1`: “inactive”.
Regarding `CN(C)c1ccc(/C=C(\C#N)c2ccccc2Br)cc1`, the result was Active.
As for `CN(C)c1ccc(/C=C(\C#N)c2ccccc2C(F)(F)F)cc1`, the outcome was Active.
Regarding `N#C/C(=C\c1ccc(Nc2ccccc2)cc1)c1ccccc1`, the result was Active.
Turning to `CC1CCN(c2ccc(/C=C(\C#N)c3ccccc3)cc2)CC1`, the outcome was Active.
In the case of `CN(C)c1ccc(/C=C(\C#N)c2cccc(Cl)c2)cc1`, the result was Active.
Take `CN1CCN(c2ccc(/C=C(\C#N)c3ccccc3)cc2)CC1`: the outcome was Active.
For `N#C/C(=C\c1ccc(N2CCNCC2)cc1)c1ccccc1`, the outcome was Active.

For another experiment, the target named is T2, Peroxisome proliferator-activated receptor delta (Mus musculus, UniProt P35396).
T2 sequence (P35396 whole entry): T1 sequence (whole entry)
In words: Inverse agonist activity at PPARbeta/delta in mouse C2C12 cells assessed as inhibition of Angptl4 expression after 24 hrs by RT-qPCR analysis. The experiment is classed as functional, cell-based. (In general: Real-time PCR tracks product formation cycle by cycle.)
`CN(C)c1ccc(/C=C(\C#N)c2ccccc2)cc1`: the IC50 was more than 500 nM.

The term IC50 denotes the concentration at which inhibition is half-maximal.
